Published values from different studies.
Each line is one published result; the experiments were not run side by side.
Target: Mitogen-activated protein kinase 11 (MAPK11, Homo sapiens, UniProt Q15759)
Technique: competition with immobilised ligand

COc1ccnn2ncc(-c3ccnc(N(C)C)n3)c12 has a remaining binding of 92% (binding; 1 µM).
With Cc1cc(C)c(-n2ccn3nc(-c4cccnc4)cc23)cc1NC(=O)c1cc(C#N)cc(S(F)(F)(F)(F)F)c1 the remaining binding was 93.4% (cell-free assay; 0.1 µM).
The remaining binding of Nc1ncc2c(n1)-c1c([nH]c3ccc(C#CC4CC4)cc13)CCCC2 is reported as 100% (binding; 1 µM).
O=C(NCC1CCOCC1)c1n[nH]cc1NC(=O)c1c(F)cccc1F gave a remaining binding of 96% (binding; 1 µM).
For c1cnn2ncc(-c3ccnc(N4CCC45COC5)n3)c2c1, the remaining binding was 100% (binding; 1 µM).
The remaining binding of C[C@@]1(Cc2ccc(C#N)cc2)C(=O)N(c2cc(Cl)cc(Cl)c2)c2ncc(C(=O)NC3(c4nc(C5CCC5)no4)CC3)n21 is reported as 100% (cell-free assay; 1 µM).
C=CC(=O)N1CCC(C(=O)NCC(=O)N2CCN(c3nc(-c4cnc(N)nc4C(F)F)nc(N4CCOCC4)n3)CC2)CC1 gave a remaining binding of 89% (binding; 1 µM).
For O=C(c1ccc(Nc2ncc(Cl)c(-c3cc4ccccc4s3)n2)cc1)N1CCC(N2CCCC2)CC1, the remaining binding was 82% (binding; 1 µM).
The remaining binding of CCS(=O)(=O)c1cc2cc(C[C@](O)(CC(C)(C)c3ccc(F)cc3C(N)=O)C(F)(F)F)[nH]c2cn1 is reported as 100% (cell-free assay; 1 µM).
With CCN1CCN(Cc2ccc(C(=O)Nc3ccc(C)c(Oc4ccc5c(c4)CC(=O)N5)c3)cc2C(F)(F)F)CC1 the remaining binding was 7% (binding; 1 µM).
The remaining binding of C[C@@H]1CN(c2ccc3ncc(-c4ccc5[nH]nc(C6CC6)c5c4)n3n2)C[C@H](C)O1 is reported as 100% (binding; 50 nM).
With O=S(=O)(NC1CCC(c2cc(F)ccc2F)(S(=O)(=O)c2ccc(Cl)cc2)CC1)C(F)(F)F (stereo not shown) the remaining binding was 94% (cell-free assay; 1 µM).
C[C@H]1CCN(c2nccc(-c3cnn4ncccc34)n2)C1 gave a remaining binding of 55% (binding; 1 µM).
With C[C@@H](c1ccc(-n2cnc3c(N)ncnc32)cc1)N1CCc2nn(C)c(Cc3ccccc3)c2C1=O the remaining binding was 92% (binding; 0.1 µM).
CN(CCCC(F)(F)F)c1nccc(-c2cnn3ncccc23)n1 has a remaining binding of 93% (binding; 1 µM).
With CNC(=O)[C@@H]1CC[C@@H](n2c(-c3ccc4cnccc4c3)nc3ccc(C(=O)NCc4cccc(C(N)=O)c4)cc32)C1 the remaining binding was 100% (binding; 1 µM).
NS(=O)(=O)c1cc(NC(=O)C2(c3ccccc3Cl)CC2)ccc1Oc1cccc(Cl)c1 gave a remaining binding of 68% (cell-free assay; 1 µM).
With CN(C)c1nccc(-c2cnn3ncccc23)n1 the remaining binding was 100% (binding; 1 µM).
C[C@@H]1CN(c2cc(-c3n[nH]c4ccc(OC5(C)CC5)cc34)ncn2)C[C@H](C)O1 has a remaining binding of 89% (cell-free assay; 0.1 µM).
FC(F)(F)Oc1cccc(-c2cnc3ccc(-c4ccncc4)nn23)c1 gave a remaining binding of 89% (cell-free assay; 5 µM).
The remaining binding of O=C(NCCCN1CCOCC1)c1ccc(Nc2nccc(-c3cc4ccccc4s3)n2)cc1 is reported as 98% (binding; 1 µM).
COc1ncc2cc3ccccc3nc2c1C#N has a remaining binding of 92% (cell-free assay; 5 µM).
